# According to article PMC8596699 (Chemmedchem, 2021):
# Molecular target: T1, DMT1 (SLC11A2) (Homo sapiens, UniProt P49281)
# T1 sequence (P49281 1-568): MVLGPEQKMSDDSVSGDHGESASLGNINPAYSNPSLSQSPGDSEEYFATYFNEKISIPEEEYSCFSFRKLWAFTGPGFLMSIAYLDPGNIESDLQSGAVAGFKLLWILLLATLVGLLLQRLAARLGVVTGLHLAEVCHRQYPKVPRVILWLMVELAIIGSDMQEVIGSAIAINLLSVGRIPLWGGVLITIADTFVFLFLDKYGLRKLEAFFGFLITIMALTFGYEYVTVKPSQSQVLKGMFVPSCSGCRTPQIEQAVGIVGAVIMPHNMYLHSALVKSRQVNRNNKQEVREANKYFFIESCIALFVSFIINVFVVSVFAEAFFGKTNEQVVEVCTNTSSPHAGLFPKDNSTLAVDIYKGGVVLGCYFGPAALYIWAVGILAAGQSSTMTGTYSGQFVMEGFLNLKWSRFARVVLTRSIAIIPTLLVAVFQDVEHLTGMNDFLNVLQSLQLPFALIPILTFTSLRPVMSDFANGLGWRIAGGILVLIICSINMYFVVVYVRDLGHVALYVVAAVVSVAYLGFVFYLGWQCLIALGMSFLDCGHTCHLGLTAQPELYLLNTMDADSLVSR
# Assay: Radioactive 55Fe uptake assay in HEK293 cells stably overexpressing DMT1
# Format: cell-based
# How it was run: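 HEK293 cells stably expressing human DMT1 (pIRES2 DsRed-Express2, geneticin 500 μg/mL) were seeded at 50,000 cells/well for 24 h. Cells were preincubated 5 min in uptake buffer, pH 5.5, with a range of test compound. ⁵⁵Fe²⁺ (1 μM) with ascorbate and unlabelled Fe²⁺ was then added for 15 min at room temperature. After ice-cold washes, uptake was read by scintillation counting as % of DMSO control. IC50 came from a 4-parameter logistic fit (two experiments in triplicate), and LE was derived from IC50.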
structure (smiles),measurement,setting,value
CC1CCc2sc(C(=O)O)cc2C1 (centres unmarked) [compound 2],IC50,,525 ± 65 µM
same,ligand efficiency LE,from DMT1 IC50,0.35 kcal^.mol^−1
